≈ marks a conversion by molar mass, not a printed value.
Columns and labels:
[1] = Intrinsic clearance in human liver microsomes at 1 uM in presence of NADPH; assay type: ADME, Microsome; conditions: read-out: CLH
Cannabinoid receptor 1 [2] = molecular target: T1, Cannabinoid receptor 1 (Homo sapiens, UniProt P21554); experiment: Agonist activity at human CB1 receptor expressed in HEK293 cells assessed as [35S]GTPgamma binding relative to WIN55212-2; assay type: functional, cell-based
Method in brief: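 GTPγ35S binding on membranes from HEK293 EBNA cells stably transfected with cloned human CB1; Emax relative to WIN55,212-2 as reference agonist; means of at least three measurements.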

[3] = molecular target: Voltage-gated inwardly rectifying potassium channel KCNH2 (Homo sapiens, UniProt Q12809)
Voltage-gated inwardly rectifying potassium channel KCNH2, sequence (Q12809 whole entry): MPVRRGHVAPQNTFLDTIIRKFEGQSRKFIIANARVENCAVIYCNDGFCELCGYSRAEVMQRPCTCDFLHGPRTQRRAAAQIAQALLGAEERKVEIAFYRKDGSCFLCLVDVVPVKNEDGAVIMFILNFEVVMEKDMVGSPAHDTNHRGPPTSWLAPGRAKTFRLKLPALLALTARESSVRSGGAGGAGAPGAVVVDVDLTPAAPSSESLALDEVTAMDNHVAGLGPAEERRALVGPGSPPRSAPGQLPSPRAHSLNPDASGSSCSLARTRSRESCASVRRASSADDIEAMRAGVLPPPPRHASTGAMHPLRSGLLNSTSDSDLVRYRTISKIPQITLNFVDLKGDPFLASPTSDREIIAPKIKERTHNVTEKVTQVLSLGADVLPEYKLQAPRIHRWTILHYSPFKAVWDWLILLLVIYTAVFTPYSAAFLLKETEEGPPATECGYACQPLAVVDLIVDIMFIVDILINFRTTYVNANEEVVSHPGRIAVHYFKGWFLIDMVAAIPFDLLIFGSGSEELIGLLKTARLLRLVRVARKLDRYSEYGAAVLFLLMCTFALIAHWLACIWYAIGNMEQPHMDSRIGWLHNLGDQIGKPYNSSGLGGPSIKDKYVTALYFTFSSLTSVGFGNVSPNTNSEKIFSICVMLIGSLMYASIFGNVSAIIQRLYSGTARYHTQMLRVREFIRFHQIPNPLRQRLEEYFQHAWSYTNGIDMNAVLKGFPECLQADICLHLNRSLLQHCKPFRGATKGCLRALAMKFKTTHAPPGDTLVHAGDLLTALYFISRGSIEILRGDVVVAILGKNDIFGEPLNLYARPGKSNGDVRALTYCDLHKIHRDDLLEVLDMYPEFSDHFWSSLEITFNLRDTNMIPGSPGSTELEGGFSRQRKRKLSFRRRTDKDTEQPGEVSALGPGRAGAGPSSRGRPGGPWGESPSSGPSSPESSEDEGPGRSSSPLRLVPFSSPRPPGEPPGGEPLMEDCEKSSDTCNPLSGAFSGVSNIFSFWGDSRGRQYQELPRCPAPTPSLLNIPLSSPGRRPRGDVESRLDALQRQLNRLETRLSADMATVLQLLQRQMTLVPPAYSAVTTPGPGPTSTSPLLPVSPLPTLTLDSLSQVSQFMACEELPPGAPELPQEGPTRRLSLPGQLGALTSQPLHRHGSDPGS

[4] = Thermodynamic solubility of the compound at pH 7.4; conditions: buffer
Cannabinoid receptor 1 [5] = molecular target: T1, Cannabinoid receptor 1; experiment: Agonist activity at human CB1 receptor expressed in HEK293 cells assessed as [35S]GTPgamma binding; assay type: functional, cell-based
Cannabinoid receptor 1 [6] = molecular target: T1, Cannabinoid receptor 1; experiment: Displacement of [3H]CP55940 from human CB1 receptor expressed in HEK293 cells; assay type: cell-based
[7] = Ratio of drug level in brain to plasma in rat by microdialysis assay
[8] = Apparent permeability from apical to basal side of human Caco2 cells at 10 uM; conditions: Caco-2
Cannabinoid receptor 2 = Cannabinoid receptor 2 (Homo sapiens, UniProt P34972); experiment: Binding affinity to human CB2 receptor
Cannabinoid receptor 2, sequence (P34972 whole entry): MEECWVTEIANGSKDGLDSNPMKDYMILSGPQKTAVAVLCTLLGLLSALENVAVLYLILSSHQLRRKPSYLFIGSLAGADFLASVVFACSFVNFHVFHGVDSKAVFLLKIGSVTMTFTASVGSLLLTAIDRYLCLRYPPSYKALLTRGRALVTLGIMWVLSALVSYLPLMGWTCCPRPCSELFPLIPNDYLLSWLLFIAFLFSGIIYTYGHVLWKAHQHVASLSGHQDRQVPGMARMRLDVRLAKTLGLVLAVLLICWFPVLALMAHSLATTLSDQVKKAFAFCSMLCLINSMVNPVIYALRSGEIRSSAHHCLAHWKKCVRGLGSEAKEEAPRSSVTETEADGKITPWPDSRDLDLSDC

T1 sequence (P21554 whole entry): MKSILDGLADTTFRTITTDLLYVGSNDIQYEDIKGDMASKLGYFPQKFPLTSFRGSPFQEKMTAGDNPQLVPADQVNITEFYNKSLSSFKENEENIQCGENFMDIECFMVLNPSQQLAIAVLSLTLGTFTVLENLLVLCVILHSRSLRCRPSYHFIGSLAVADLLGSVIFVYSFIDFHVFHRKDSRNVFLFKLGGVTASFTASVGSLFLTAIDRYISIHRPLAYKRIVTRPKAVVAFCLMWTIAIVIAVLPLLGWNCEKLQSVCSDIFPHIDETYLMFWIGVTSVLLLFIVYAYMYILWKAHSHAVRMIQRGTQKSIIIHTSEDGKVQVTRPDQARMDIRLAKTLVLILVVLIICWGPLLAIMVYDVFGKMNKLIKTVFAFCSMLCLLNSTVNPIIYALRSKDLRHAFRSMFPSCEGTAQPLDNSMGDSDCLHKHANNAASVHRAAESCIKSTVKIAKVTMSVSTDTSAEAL

Row | Structure (SMILES) | microsomal CLint at 1 µM [1] [µL/min/mg] | Emax (Cannabinoid receptor 1 [2]) [%] | IC50 [3] [µM] | solubility thermodynamic [4] [µM] | EC50 (Cannabinoid receptor 1 [5]) [µM] | Ki (Cannabinoid receptor 1 [6]) [µM] | Kp [7] | Papp A→B at 10 µM [8] [nm/s] | Ki (Cannabinoid receptor 2) [µM]
1 | CONC(=O)CCCN(C)C(=O)c1ccc2c(c1)c1c(n2C)CC[C@@H](C2CCOCC2)C1 | 36 | 104 | > 33 | 1330 (≈ 587 µg/mL) | – | – | – | – | –
2 | CN(CCCC(=O)NCC#N)C(=O)c1ccc2c(c1)c1c(n2C)CC[C@@H](C2CCOCC2)C1 | 42 | 110 | – | 300 (≈ 135 µg/mL) | – | – | – | – | –
3 | CCN(CC(=O)NC1CC1)C(=O)c1ccc2c(c1)c1c(n2C)CC[C@H](C2CCOCC2)C1 | – | 106 | – | 49 (≈ 21.4 µg/mL) | 0.0242 | 0.0173 | – | – | –
4 | CN(CCCC(=O)NCCF)C(=O)c1ccc2c(c1)c1c(n2C)CC[C@@H](C2CCOCC2)C1 | 50 | 108 | – | 470 (≈ 215 µg/mL) | 0.0129 | – | 0.02 | – | –
5 | CCN(CCCC(=O)NC1CC1)C(=O)c1ccc2c(c1)c1c(n2C)CCC(C2CCOCC2)C1 (stereo not given) | 143 | 114 | – | 224 (≈ 104 µg/mL) | 0.0029 | – | – | – | –
6 | CCS(=O)(=O)n1c2c(c3cc(C(=O)N4CCC(C)CC4)ccc31)CN(C1CCOCC1)CC2 | – | 120 | – | > 1030 | – | – | 0.07 | 130 | –
7 | Cc1c(C(=O)c2cccc3ccccc23)c2cccc3c2n1[C@H](CN1CCOCC1)CO3 [WIN-552122] | – | – | – | 2 (≈ 0.853 µg/mL) | – | – | 2.3 | – | –
8 | CCNC(=O)CC[C@@H](CO)N(C)C(=O)c1ccc2c(c1)c1c(n2C)CC[C@@H](C2CCOCC2)C1 | 21 | 126 | – | – | – | – | 0.011 | – | –
9 | CN(CCC(=O)NC1CC1)C(=O)c1ccc2c(c1)c1c(n2C)CCC(C2CCOCC2)C1 (stereo not given) | – | – | – | 523 (≈ 229 µg/mL) | – | – | – | – | –
10 | CCN(CC(=O)NC1CC1)C(=O)c1ccc2c(c1)c1c(n2C)CCC(C2CCOCC2)C1 (racemic) | 53 | 106 | – | 36 (≈ 15.8 µg/mL) | – | – | – | – | –
11 | CN(CC(=O)NC1CC1)C(=O)c1ccc2c(c1)c1c(n2C)CCC(C2CCOCC2)C1 (racemic) | 37 | 121 | – | 108 (≈ 45.7 µg/mL) | – | – | – | – | 0.0263
12 | CCN(CCCC(=O)NCCO)C(=O)c1ccc2c(c1)c1c(n2C)CC[C@@H](C2CCOCC2)C1 | 38 | 113 | > 33 | 760 (≈ 357 µg/mL) | – | – | < 0.02 | – | –
13 | CNC(=O)CCCN(C)C(=O)c1ccc2c(c1)c1c(n2C)CCC(C2CCOCC2)C1 (racemic) | 27 | 121 | – | 1550 (≈ 660 µg/mL) | – | – | – | – | –
